For data set [1], the target named is T1, Toll-like receptor 7 (Homo sapiens, UniProt Q9NYK1).
T1 sequence (Q9NYK1 whole entry): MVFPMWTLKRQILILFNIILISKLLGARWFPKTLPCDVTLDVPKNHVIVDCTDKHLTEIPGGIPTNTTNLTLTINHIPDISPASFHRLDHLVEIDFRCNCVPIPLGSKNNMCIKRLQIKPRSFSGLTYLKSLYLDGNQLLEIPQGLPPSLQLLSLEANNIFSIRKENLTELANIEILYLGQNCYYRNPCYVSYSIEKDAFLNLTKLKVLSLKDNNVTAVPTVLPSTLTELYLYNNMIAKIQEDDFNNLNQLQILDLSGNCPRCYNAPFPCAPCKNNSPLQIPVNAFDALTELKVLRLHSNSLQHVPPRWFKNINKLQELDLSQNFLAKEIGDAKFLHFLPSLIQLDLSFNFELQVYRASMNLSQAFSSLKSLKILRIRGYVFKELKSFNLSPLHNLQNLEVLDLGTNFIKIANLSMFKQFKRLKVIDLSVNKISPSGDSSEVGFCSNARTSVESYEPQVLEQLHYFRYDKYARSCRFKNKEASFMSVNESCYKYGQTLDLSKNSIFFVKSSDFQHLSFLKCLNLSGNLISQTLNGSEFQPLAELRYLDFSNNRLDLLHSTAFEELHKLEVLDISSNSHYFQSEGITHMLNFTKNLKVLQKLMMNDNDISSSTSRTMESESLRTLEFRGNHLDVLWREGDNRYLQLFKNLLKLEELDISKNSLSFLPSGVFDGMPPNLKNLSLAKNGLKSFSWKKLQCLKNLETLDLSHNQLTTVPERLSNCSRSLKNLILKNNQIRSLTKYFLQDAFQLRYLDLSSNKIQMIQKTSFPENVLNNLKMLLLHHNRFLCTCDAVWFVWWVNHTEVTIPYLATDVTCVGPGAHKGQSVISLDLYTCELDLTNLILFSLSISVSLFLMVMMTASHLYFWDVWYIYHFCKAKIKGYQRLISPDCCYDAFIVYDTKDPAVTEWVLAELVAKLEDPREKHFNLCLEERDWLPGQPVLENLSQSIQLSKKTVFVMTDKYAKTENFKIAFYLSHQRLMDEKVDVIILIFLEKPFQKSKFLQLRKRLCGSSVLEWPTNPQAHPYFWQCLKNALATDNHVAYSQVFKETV
Kind of data set: Agonist activity at TLR7 in human cryopreserved PBMC assessed as induction of IFNalpha production measured after 24 hrs. The method, boiled down:
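Cryopreserved healthy-donor human PBMC, recovered 2 h at 37°C/5% CO2, then 100k cells/well in RPMI/10% FBS exposed 24 h at 37°C to a 10-point half-log dilution series (0.5% final DMSO). Supernatant IFNα-2a quantified by MSD electrochemiluminescence immunoassay. For the ratio, divided by the IL-12p40 EC50 from the same PBMC screen.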

A short description of data set [2]: Cytotoxicity against human MT4 cells assessed as reduction in cell viability measured after 4 to 5 days by celltiter-glo assay. As to conditions: time 4-5 day. It counts as cell-based.
Data set [3] in a line: Selectivity index, ratio of CC50 for human MT4 cells to EC50 for TLR8 in human cryopreserved PBMC assessed as induction of IL-12p40 production.
A short description of data set [4]: Clearance in human hepatic microsomes at 2 uM measured up to 60 mins in presence of NADPH generating system by LC-MS/MS analysis. The format is ADME, Microsome. As to conditions: liver microsomes. In general terms: Liver microsomes are a subcellular fraction often used to study metabolism.
The nature of data set [5]: Drug metabolism in human hepatocytes assessed as oxidation of lipophilic chain. It counts as ADME, cell-based, Hepatocyte.
The nature of data set [6]: Clearance in Sprague-Dawley rat at 1 mg/kg, iv administered as 30 mins infusion by HPLC-MS analysis. The format is ADME, organism-based. As to conditions: in vivo. The method, boiled down: (§1)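 30-min intravenous infusion: Sprague Dawley rats 1 mg/kg, beagle dogs 0.25 mg/kg, cynomolgus monkeys 0.1 mg/kg; n = 3 per species, reported as mean ± SD.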
The nature of data set [7]: Half life in Sprague-Dawley rat at 1 mg/kg, iv administered as 30 mins infusion by HPLC-MS analysis. It counts as ADME, organism-based. As to conditions: in vivo. The essentials:
as §1

Data set [8] in a line: Clearance in Beagle dog at 0.25 mg/kg, iv administered as 30 mins infusion by HPLC-MS analysis. It counts as ADME, organism-based, Canis lupus familiaris. As to conditions: in vivo. The essentials: as §1
Data set [9] is described as follows: Cmax in Beagle dog at 0.5 mg/kg, po administered via gavage by HPLC-MS analysis. As to conditions: in vivo. Set-up: route oral, dose 0.5 mg/kg. It counts as ADME, organism-based, Canis lupus familiaris. The method, boiled down:
(§2)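 Oral dosing in 2% ethanol/40% PEG 300/58% 0.01N HCl: Sprague Dawley rats 5 mg/kg, beagle dogs 0.5 mg/kg, cynomolgus monkeys 3 mg/kg.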

The nature of data set [10]: Oral bioavailability in Beagle dog at 0.5 mg/kg administered via gavage by HPLC-MS analysis. As to conditions: in vivo. It counts as ADME, organism-based, Canis lupus familiaris. The method, boiled down: as §2
Data set [11] is described as follows: Clearance in cynomolgus monkey at 0.1 mg/kg, iv administered as 30 mins infusion by HPLC-MS analysis. It counts as ADME, organism-based, Macaca fascicularis. As to conditions: in vivo. The essentials: as §1
Data set [12] is described as follows: Volume of distribution at steady state in cynomolgus monkey at 0.1 mg/kg, iv administered as 30 mins infusion by HPLC-MS analysis. It counts as ADME, organism-based, Macaca fascicularis. As to conditions: in vivo, read-out: Vdss. The essentials: as §1
A short description of data set [13]: Half life in cynomolgus monkey at 0.1 mg/kg, iv administered as 30 mins infusion by HPLC-MS analysis. The format is ADME, organism-based, Macaca fascicularis. As to conditions: in vivo. The essentials:
as §1

Data set [14] in a line: AUC (infinity) in cynomolgus monkey at 3 mg/kg, po administered via gavage by HPLC-MS analysis. As to conditions: in vivo. Set-up: route oral, time infinity, dose 3 mg/kg. It counts as ADME, organism-based, Macaca fascicularis. The essentials: as §2
A short description of data set [15]: Oral bioavailability in cynomolgus monkey at 3 mg/kg administered via gavage by HPLC-MS analysis. It counts as ADME, organism-based, Macaca fascicularis. As to conditions: in vivo. The essentials: as §2
The nature of data set [16]: Drug absorption in cynomolgus monkey at 3 mg/kg, po administered via gavage by HPLC-MS analysis. The format is ADME, organism-based, Macaca fascicularis. As to conditions: in vivo, read-out: Drug absorption. The method, boiled down: as §2
Data set [17] can be described thus: Drug excretion in bile duct-cannulated Sprague-Dawley rat bile. It counts as ADME. As to conditions: in vivo.
The target in data set [18] is Toll-like receptor 3 (Homo sapiens) (UniProt O15455). Kind of data set: Agonist activity at human TLR3 expressed in HEK293 cells assessed as increase in NF-kappaB activation up to 10 uM incubated for 18 hrs by quanti-blue SEAP reporter gene assay. As to conditions: dose microM <=10, time […]. It counts as cell-based. The method, boiled down: (§3)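 HEK293 cells stably expressing individual human TLRs or other innate immune receptors, used as reporter gene assays. Minimum effective concentration defined as the level giving a 3-fold rise over background.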
(Reporter assays use an easily measured gene product as a stand-in for the process of interest.)

Data set [19] concerns the target T2, C-type lectin domain family 7 member A (Homo sapiens) (UniProt Q9BXN2).
T2 sequence (whole entry): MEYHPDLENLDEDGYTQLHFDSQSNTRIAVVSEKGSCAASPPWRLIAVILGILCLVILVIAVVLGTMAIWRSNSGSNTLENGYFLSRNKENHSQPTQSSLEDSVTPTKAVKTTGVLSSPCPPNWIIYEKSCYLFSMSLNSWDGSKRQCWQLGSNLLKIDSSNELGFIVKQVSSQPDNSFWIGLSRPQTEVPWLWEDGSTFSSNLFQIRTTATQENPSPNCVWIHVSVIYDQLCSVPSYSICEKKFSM
The experiment in a line: Agonist activity at human Dectin1a expressed in HEK293 cells assessed as increase in NF-kappaB activation up to 10 uM incubated for 24 hrs by quanti-blue SEAP reporter gene assay. It counts as cell-based. As to conditions: dose microM <=10, time 24.0 hrs. The method, boiled down: as §3

Data set [20] can be described thus: Immunomodulatory activity in human primary hepatocytes infected with HBV assessed as stimulation of CD8+T cell response to virus by measuring decrease in HBeAg production treated with media from PBMC stimulated with 10 nM compound for 10 days relative to control. The format is functional. Set-up: scale not given: the % may be the effect or the level left. As to conditions: time 10 day.

Active and inactive are the calls of the source.

Data on 1 compound can be found in ChEMBL document CHEMBL4725242, “Discovery of GS-9688 (Selgantolimod) as a Potent and Selective Oral Toll-Like Receptor 8 Agonist for the Treatment of Chronic Hepatitis B” (J Med Chem, 2020).

Sequence of Toll-like receptor 3 (Homo sapiens) (O15455 whole entry): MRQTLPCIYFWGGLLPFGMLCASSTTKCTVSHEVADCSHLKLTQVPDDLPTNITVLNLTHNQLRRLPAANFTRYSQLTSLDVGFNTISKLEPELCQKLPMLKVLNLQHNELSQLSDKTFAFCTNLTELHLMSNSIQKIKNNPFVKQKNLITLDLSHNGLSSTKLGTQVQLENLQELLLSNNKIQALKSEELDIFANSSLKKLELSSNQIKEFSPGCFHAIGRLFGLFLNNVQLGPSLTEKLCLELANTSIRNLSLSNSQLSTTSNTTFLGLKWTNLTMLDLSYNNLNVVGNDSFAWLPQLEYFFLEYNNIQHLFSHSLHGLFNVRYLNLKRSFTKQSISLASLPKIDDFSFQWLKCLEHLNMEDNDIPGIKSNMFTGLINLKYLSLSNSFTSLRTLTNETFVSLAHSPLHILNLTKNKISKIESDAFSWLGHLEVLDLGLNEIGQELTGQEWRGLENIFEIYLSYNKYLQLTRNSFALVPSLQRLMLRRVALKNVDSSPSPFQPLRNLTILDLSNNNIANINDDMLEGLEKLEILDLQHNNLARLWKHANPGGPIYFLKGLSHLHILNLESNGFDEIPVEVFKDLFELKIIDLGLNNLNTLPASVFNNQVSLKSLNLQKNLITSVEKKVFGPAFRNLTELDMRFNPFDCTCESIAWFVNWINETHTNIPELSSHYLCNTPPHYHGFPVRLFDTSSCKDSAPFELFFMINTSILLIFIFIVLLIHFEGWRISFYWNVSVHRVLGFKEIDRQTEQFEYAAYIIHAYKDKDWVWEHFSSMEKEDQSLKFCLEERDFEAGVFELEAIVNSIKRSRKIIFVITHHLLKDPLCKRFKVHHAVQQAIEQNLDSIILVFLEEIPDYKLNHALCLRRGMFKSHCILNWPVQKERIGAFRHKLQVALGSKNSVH

For `CCCC[C@](C)(CO)Nc1nc(N)nc2cc(F)cnc12` [SELGANTOLIMOD], the EC50 in data set [1] is more than 50 µM. In addition, the CC50 in data set [2] came to 17 µM. In addition, in data set [3], the “Ratio CC50/EC50” value came out at 77. The CLhep predicted at 2 µM in data set [4] is 16.7 mL/min/kg. Further, the Drug metabolism entry in data set [5] is reported as “Metabolite_Detected”. The clearance was 30 mL/min/kg in data set [6], 20 mL/min/kg in data set [8] and 103 mL/min/kg in data set [11]. Besides, the half-life in [7] was 1.45 h; in data set [13], 0.67 h. The same compound returned a Cmax in data set [9] of 9.7 nM. The values for the bioavailability in data set [10] and in data set [15] were 0.8% and 0.3%, respectively. Moreover, the Vd in [12] turned out to be 2.1 L/kg. In data set [14], this compound returned an AUC(0-inf) of 4.7 nM·h. Also, the Fa in data set [16] is 100%. In data set [17], the Drug excretion result is given as “Active”. The result in data set [18] and in [19] was inactive. In addition, the Activity in [20] is on record as more than 50%.

Broadly, the EC50 is the concentration giving half of the maximal effect. A word on the CC50: it is the concentration at which the toxic effect on the cells reaches its halfway point. What is called clearance is the rate of elimination divided by the concentration. A word on the half-life: it is the time in which the quantity being followed falls by half. Usually Cmax stands for the highest concentration seen after dosing. The term bioavailability denotes the share of a dose that reaches the circulation, judged against a reference dose that is usually intravenous. As usually defined, the AUC(0-inf) is total exposure, with the tail of the curve extrapolated.
